From PubChem
Cardio protect – myocardial damage modulation in H9c2 cells. H9c2 cardiomyocytes, H2O2 injury protection, ATPLite, 2 h. protection from H2O2 cell death, % at 20 µM. 0.63% of 360,000 active. AID 588492;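 active means compounds giving at least 50% protection of heart cells from peroxide-induced death in the single-dose screen, raw or plate-pattern-corrected value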;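 further: 0% = DMSO wells with peroxide and 100% = DMSO wells without peroxide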
MIN6 prolif – induces beta-cell replication in MIN6 cells; MIN6 cells proliferation, ATPlite luminescence, 48 h; cells starved in 0.2% serum; 100% = growth in 10% serum; proliferation, % at 10 µM; 0.29% of 330,000 active; AID 2380;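 active means compounds whose signal lies at least 3.5 SD above the mean of all wells on their plate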;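 further: 0% = DMSO-treated cells in low-serum medium and 100% = 10% serum control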
hiPSC survival – hiPSC single-cell survival enhancement; ATPlite luminescence; 100% = ROCK inhibitor wells, 0% = DMSO; 0.044% of 360,000 active; survival enhancement, % at 20 µM; in the data active means survival enhancement above about 18%;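 further: cells exposed to compounds for 16 hours before the ATP read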
UCH37 DUB inh – inhibitors of human deubiquitinating enzyme UCH37; Q9Y5K5; AID 588478; purified proteasome/UCH37, Ub-AMC cleavage fluorescence; 0.33% of 330,000 active; inhibition, % (no concentration beside the values);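 active means mean inhibition over replicate wells above about 20%, limit read from the data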;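 further: 0% = compound-free wells with enzyme and 100% = wells lacking proteasome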
Target sequence (Q9Y5K5 whole entry, looked up): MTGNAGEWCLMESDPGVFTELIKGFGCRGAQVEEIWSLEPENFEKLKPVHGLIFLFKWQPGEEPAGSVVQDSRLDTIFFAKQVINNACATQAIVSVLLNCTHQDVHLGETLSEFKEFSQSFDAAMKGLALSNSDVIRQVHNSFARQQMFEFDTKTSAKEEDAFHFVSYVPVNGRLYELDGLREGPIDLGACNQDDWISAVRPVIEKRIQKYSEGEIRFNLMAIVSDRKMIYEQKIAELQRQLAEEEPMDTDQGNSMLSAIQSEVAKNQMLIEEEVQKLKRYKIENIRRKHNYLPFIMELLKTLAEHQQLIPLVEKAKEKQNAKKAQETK
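System: Proteasome-associated human UCH37 deubiquitinase; Input: 0.15 nM proteasome in added enzyme buffer; Also added: Ub-AMC substrate from 1 µM stock; Incubation: 30 min compound-proteasome preincubation then 25 min substrate reaction, room temperature; Detection: fluorescence, ex 355 nm, em 460 nm; Read-out: % inhibition of Ub-AMC cleavage fluorescence; Benchmarks: no-proteasome and no-compound wells.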
CRFR2-BP antag – blocks CRF-induced signaling of the CRF-BP/CRF-R2 complex; HEK293 CRF-R2/CRF-BP, CRF-induced calcium fluorescence; inhibition, % at 11.8 µM; 0.59% of 350,000 active;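 active means inhibition of the ligand-induced calcium signal above about 50% at the single tested concentration, limit read from the data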
CRFBP-R2 agonist – agonists of human CRF-binding protein/CRF-R2 receptor complex. HEK293 CRF-R2/CRF-BP, calcium dye fluorescence (FLIPR); percent of saturating CRF peptide response. activation, % at 13.2 µM. 0.46% of 350,000 active. AID 588473;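 active means activation of at least 50%, plus an integration ratio under a set limit after plate pattern correction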;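 further: plate controls were neutral control wells without compound for no effect and CRF at EC100 for full effect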
* hit, by the source's call; / = no result given. A selection: hits, their analogues and other compounds. The true share with any hit is near 2.1%.

SMILES | Cardio protect | MIN6 prolif | hiPSC survival | UCH37 DUB inh | CRFR2-BP antag | CRFBP-R2 agonist
N#Cc1c(N=Cc2ccc(O)cc2O)sc2c1C1CCN2CC1 | / | / | / | 5.9 | / | /
CCOC(=O)Cn1cc(C=C2C(=O)N(C)C(=O)N(C)C2=O)c2ccccc21 | 7.6 | 1.2 | -0.4 | / | -48.6 | 66.1*
COc1ccccc1N1CCN(Cc2c(F)cccc2Cl)CC1 | -2.9 | 0.8 | 0.6 | -0.4 | 60.5* | -0.5
O=[N+]([O-])c1ccc(N2CCCC2)cc1NN=C1CN2CCC1CC2 | / | / | / | 21.6* | / | /
Cn1c(=O)c2c(nc(N/N=C/c3c(O)n(C4CCCCC4)c(=S)[nH]c3=O)n2C)n(C)c1=O | 67.7* | -0.3 | 0.2 | 8.5 | -4.5 | 1.3
CNC(=S)N(Cc1cc2cc(OC)c(OC)cc2[nH]c1=O)C1CCCC1 | 13.4 | -0.8 | -1.4 | -91.1 | -7.7 | 1.1
CN(C(=O)Oc1ccc(C(=O)c2ccc(Cl)cc2)cc1)c1ccccc1 | -4.7 | 0.0 | -1.6 | 2.7 | 50.2* | 9.4
COc1cccc(OP(=O)(Nc2ccccc2)Oc2cccc(OC)c2)c1 | 70.3* | -3.6 | 0.5 | 1.5 | -2.4 | 0.5
CCC1CN2CCc3cc(OC)c(OC)cc3C2CC1CC1NCCc2c1[nH]c1ccc(O)cc21 (stereo not drawn) | 6.7 | / | -2.0 | / | 50.9* | 5.0
CCOc1ccc(N2C(=O)NC(=O)/C(=C\c3ccc(N4CCCCC4)o3)C2=O)cc1 | 11.2 | 0.0 | -0.5 | 6.9 | -40.5 | 56.9*
COc1ccc(OC)c(N2C(=O)/C(=C/c3ccco3)C(=O)NC2=S)c1 | / | 0.1 | / | 51.8* | 8.3 | 1.5
C[C@H]1CC[C@@H]2[C@@H](C)[C@H]3[C@H](C[C@H]4[C@@H]5CC=C6C[C@@H](O[C@@H]7O[C@H](CO)[C@H](O)[C@H](O[C@@H]8O[C@H](CO)[C@@H](O)[C@H](O)[C@H]8O)[C@H]7O[C@@H]7O[C@@H](C)[C@H](O)[C@@H](O)[C@H]7O)CC[C@]6(C)[C@H]5CC[C@]34C)N2C1 | -15.1 | -1.8 | 2.4 | 1.3 | -21.7 | 67.4*
O=C(N/N=C/c1c(O)n(CCC2=CCCCC2)c(=S)[nH]c1=O)c1ccccc1 | 65.9* | -3.4 | -0.3 | -93.6 | 55.4* | 0.7
C=C1C(=O)OC2CC(C)C3C=CC(=O)C3(C)C(O)C12 (stereo not drawn) | -16.9 | / | 50.0* | / | 5.7 | -2.1
O=C(COc1ccccc1F)N1CCN(CCN2C(=O)c3cccc4cccc(c34)C2=O)CC1 | 24.5 | 0.9 | -0.5 | 2.0 | 69.5* | -0.1
CCOC(=O)c1cc(CC)sc1N=CC1C(=O)NC(=S)NC1=O | / | / | / | 4.8 | / | /
C=CCn1cc(C=C2C(=O)NC(=O)NC2=O)c2ccccc21 | 3.9 | -1.7 | 0.7 | / | -20.5 | 14.1
CN1CCN(c2ccc(/C=C3\C(=O)NC(=S)N(c4cccc(Br)c4)C3=O)o2)CC1 | -1.8 | 0.7 | 0.7 | 21.1* | -179.8 | 163.8*
C[C@H]1CCC[C@@H](O)CCCC=Cc2cc(O)cc(O)c2C(=O)O1 | / | / | / | -0.1 | / | /
C#C[C@@]1(O)CCC2C3CCC4=CC(=NOCC(=O)NC(C(=O)NC(CC(C)C)C(=O)O)C(C)C)CC[C@]4(C)C3CC[C@@]21C (stereo partly drawn) | / | / | / | 1.2 | / | /
Cc1ccccc1-n1c(O)c(/C=N/Nc2nc3c(c(=O)n(C)c(=O)n3C)n2C)c(=O)[nH]c1=S | 8.5 | 0.0 | -0.7 | 8.3 | 9.3 | 4.3
C[C@@H]1CC2C3CC=C4C[C@@H](O)CC[C@]4(C)C3CC[C@]2(C)[C@H]1O (stereo partly drawn) | -8.1 | -3.0 | 3.0 | -0.8 | 7.0 | 0.9
O=C1NC(=O)N(c2ccc3c(c2)OCO3)C(=O)/C1=C/c1ccc(N2CCCC2)o1 | 2.9 | 0.0 | 0.3 | 7.4 | -33.0 | 29.9
Cn1c(O)c(C=NC2CCCCC2)c(=O)[nH]c1=S | 5.3 | 1.4 | -2.6 | 21.6* | -22.0 | -1.0
CC1(C)CCCN1CCC(C(N)=O)(c1ccccc1)c1ccccc1 | -2.2 | / | -1.4 | 2.3 | 1.3 | -1.2
SMILES | Cardio protect | MIN6 prolif | hiPSC survival | UCH37 DUB inh | CRFR2-BP antag | CRFBP-R2 agonist
COc1ccccc1N1CCN(Cc2ccccc2)CC1 | -6.6 | -2.5 | 0.0 | 5.9 | 6.5 | 0.2
CCN1C(=O)C(=Cc2ccc(N3CCOCC3)o2)C(=O)N(CC)C1=S | -0.1 | -1.6 | 1.6 | 6.8 | -67.7 | 36.2
Cc1ccccc1[N+](=O)[O-] | -0.6 | 1.3 | -2.2 | 0.1 | 51.3* | 13.2
CC(CNC(=O)c1ccc(NC2=NC3CS(=O)(=O)CC3S2)cc1)c1ccccc1 (stereo not drawn) | 3.3 | -1.1 | -1.3 | 2.4 | -122.2 | 50.3*
O=C(Cn1ncc2c([nH]c3ccccc32)c1=O)NCCCN1CCN(c2ccccc2)CC1 | 2.6 | 0.1 | -0.6 | 6.5 | -6.0 | 0.0
O=c1[nH]c(=O)n(CCC2=CCCCC2)c(O)c1C=NCCCn1ccnc1 | 2.2 | -0.3 | -0.4 | 3.1 | 0.3 | 1.1
